# From ChEMBL document CHEMBL1126303, “Syntheses and affinities of novel organometallic-labeled estradiol derivatives: a structure-affinity relationship” (J Med Chem, 1992)
# “And” between values parts separate entries of the source, which are not always exact repeats. Identical values can stand only once.
# Molecular target: Estrogen receptor (Ovis aries) (UniProt P49885+Q9TU15)
# Assay: Relative binding affinity against the estrogen receptor using lamb uterine cytosol as a source of receptor and [3H]-estradiol as a tracer
# Type: protein assay
# Conditions: Uterus
# Summary of the method: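 Competitive radiometric binding on lamb uterine cytosol (105000g supernatant in 0.05 M Tris-HCl, 0.25 M sucrose, 0.1% β-mercaptoethanol, pH 7.4), 5 mg protein/mL. Incubated 3 h at 0 °C with 2 × 10⁻⁹ M [³H]estradiol plus competitor at nine concentrations, 1×10⁻¹⁰ to 1×10⁻⁶ M. Bound/free separated by protamine sulfate precipitation and filtration, then scintillation counting. Logit-transformed; RBA = IC50 estradiol/competitor ×100; mean of two determinations.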
# Sequence of Estrogen receptor (Ovis aries) (Q9TU15 whole entry, looked up, chain 1 of 2): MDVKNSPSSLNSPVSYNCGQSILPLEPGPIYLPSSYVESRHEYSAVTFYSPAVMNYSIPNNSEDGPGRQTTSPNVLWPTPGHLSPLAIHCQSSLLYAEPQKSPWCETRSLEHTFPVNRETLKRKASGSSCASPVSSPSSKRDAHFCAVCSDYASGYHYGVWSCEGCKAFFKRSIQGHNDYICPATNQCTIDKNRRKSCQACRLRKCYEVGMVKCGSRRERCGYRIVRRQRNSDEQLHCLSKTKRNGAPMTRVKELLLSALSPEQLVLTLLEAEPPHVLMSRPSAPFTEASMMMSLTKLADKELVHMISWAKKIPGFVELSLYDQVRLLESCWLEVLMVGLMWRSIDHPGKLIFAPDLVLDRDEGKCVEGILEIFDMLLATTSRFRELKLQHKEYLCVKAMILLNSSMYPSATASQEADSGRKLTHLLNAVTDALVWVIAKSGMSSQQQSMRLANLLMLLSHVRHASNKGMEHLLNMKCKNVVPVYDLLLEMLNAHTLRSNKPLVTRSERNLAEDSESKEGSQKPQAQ
# Sequence of Estrogen receptor (Ovis aries) (P49885 whole entry, looked up, chain 2 of 2): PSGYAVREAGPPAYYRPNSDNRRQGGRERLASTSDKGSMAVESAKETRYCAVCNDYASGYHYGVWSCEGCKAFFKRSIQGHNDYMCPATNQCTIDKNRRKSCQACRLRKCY
row,RBA,Molecule
1,2.9%,"(alpha,beta)-[Cp*Ru(17beta-estradiol)][CF3SO3]"
2,0.1%,[Cp Ru(eta5-17beta-estradienonyl)]
3,15%,17alpha-ferrocenyl-17beta-estradiol
4,27%,C[C@]12CC[C@@H]3c4ccc(O)cc4CC[C@H]3[C@@H]1CC[C@@]2(O)C#Cc1ccccc1
5,25%,C[C@]12CC[C@@H]3c4ccc(O)cc4CC[C@H]3[C@@H]1CC[C@@]2(O)c1ccccc1
6,11%,(17-alpha-phenyl-17beta-estradiol)tricarbonylchromium
7,24%,(17-alpha(phenylethynyl)-17beta-estradiol)tricarbonylchromium
8,0.1%,"(alpha,beta)-[Cp Ru(17beta-estradiol)][PF6-]"
9,0.44% and 0.46%,alpha [Cp Ru[eta5-17beta-estradienonyl] [BF4]
10,0%,(17alpha)-[Cp Ruphenyl]-17beta-estradiol)][CF3SO3]
